Source: PubChem BioAssay (Broad Institute)
HIV Env fusion – HIV envelope-mediated fusion inhibition; HeLa-JRFL Env/CEM21 cell fusion, luciferase; inhibition, % at 12.3 µM; actives 1.1% (n = 360,000); AID 651610;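 active = mean replicate inhibition score of at least 50 and every replicate individually at or above 50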;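 also: 0% = plate neutral controls and 100% = maraviroc near 300 nM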
FN deposit inh – fibronectin deposition inhibition | AH1F fibroblasts, Alexa488-fibronectin deposition fluorescence, overnight | inhibition, % at 12.6 µM | actives 0.086% (n = 350,000);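 active = mean inhibition across replicates of 30% or more, regardless of how many single replicates reach that level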;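 also: positive control wells lacked labelled fibronectin entirely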
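material = AH1F fibroblast monolayer depositing Alexa488-labelled fibronectin into matrix | amount = 10000 AH1F cells/well | buffer or medium = DMEM plus 2% serum, read in PBS | incubation = 1 h cell adhesion before compound, then overnight fibronectin incubation | detection = fluorescence at 485 nm excitation, 525 nm emission | evaluation = percent inhibition as loss of matrix-bound fibronectin fluorescence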
GSIS activator – GLuc luminescence reporter in INS-1E cells, primary screen for activators of glucose-dependent secretion of insulin | INS-1E GLuc reporter insulin secretion, 2-3 h | actives 0.61% (n = 370,000) | AID 743287 | activation, % at 16.6 µM;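 active = lowest replicate activation of at least 40%, so every replicate reaches that level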;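 also: 0% = median of neutral control wells and 100% = median of IBMX positive control wells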
PDI inh – blocks human protein disulfide isomerase activity; P07237; PDI insulin aggregation turbidity, A650, 90 min; inhibition, % at 10 µM; actives 0.052% (n = 350,000);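 active = mean inhibition across replicates of 30% or more, whatever share of single replicates reach that level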
Target sequence (P07237 whole entry, looked up): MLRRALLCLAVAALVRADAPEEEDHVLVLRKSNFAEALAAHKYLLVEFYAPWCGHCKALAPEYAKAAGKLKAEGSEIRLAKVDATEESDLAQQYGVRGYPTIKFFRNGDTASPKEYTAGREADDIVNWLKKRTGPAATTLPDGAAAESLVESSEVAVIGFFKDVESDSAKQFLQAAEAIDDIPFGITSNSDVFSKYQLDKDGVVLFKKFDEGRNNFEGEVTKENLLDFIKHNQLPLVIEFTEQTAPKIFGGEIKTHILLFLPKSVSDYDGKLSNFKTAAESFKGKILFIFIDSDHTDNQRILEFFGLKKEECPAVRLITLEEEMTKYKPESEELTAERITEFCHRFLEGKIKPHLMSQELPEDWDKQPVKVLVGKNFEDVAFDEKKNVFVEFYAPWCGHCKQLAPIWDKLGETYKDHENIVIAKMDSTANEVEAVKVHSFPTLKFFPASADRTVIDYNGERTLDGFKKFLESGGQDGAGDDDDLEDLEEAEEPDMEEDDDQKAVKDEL
ERp5 block – inhibitors of human ERp5 | ERp5 insulin aggregation, absorbance 650 nm, 90 min | actives 0.05% (n = 350,000) | AID 651711 | inhibition, % at 9.99 µM;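 active = mean replicate inhibition above about 25%, with every replicate also reaching it, limit read from the data, passing the limit was not always enough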
* marks the source's active call; other numbers are inactive results; u = inconclusive; x = no result given; [ ] = another dose, or the depositor's remark. Only some compounds are listed: those with a hit (about 1.4% of all), similar ones and a draw of the others.

SMILES | HIV Env fusion | FN deposit inh | GSIS activator | PDI inh | ERp5 block
CCOc1ccc(OCC)c(NC(=O)CN2CCN(c3cccc(C)c3)CC2)c1 | x | x | x | -3 | x
COc1cc2nc(N3CCNCC3)nc(N)c2cc1OC | -2 | -1 | x | 17 | x
C[C@H]1CN([C@@H](C)CO)S(=O)(=O)c2ccc(Br)cc2O[C@@H]1CN(C)C(=O)C1CCCCC1 | 54[16.7 µM] | -26 | -19 | x | x
C#CCOCCOCCOCCNc1nc(N2CCN(C(=O)[C@H](CCCCN)n3cc([C@@H](N)CC(C)C)nn3)CC2)nc(N2CCN(C(=O)[C@H](Cc3cc4ccccc4[nH]3)n3cc([C@@H](N)Cc4ccc(O)cc4)nn3)CC2)n1 | x | x | x | 35* | x
COCC(=O)N1C[C@@H](C)[C@H](OC)CN(C)C(=O)c2ccc(NC(=O)c3cnccn3)cc2OC[C@H]1C | x | 3 | -1 | x | x
CN(C)c1nc(OCCNC(=O)Nc2ccc(Cl)cc2)nc(N(C)C)n1 | 3 | -1 | 12 | -1 | 3
COc1cccc(NC(=O)CSc2nc3n[nH]c(C)c3c(=N)n2-c2cccc(OC)c2)c1 | x | x | -34 | -7 | x
Nc1ccc(-c2nc3ccc(C(=O)O)cc3s2)cc1 | 69* | -6 | -8 | -5 | -2
C[C@@H]1CN([C@H](C)CO)S(=O)(=O)c2ccc(C#C[C@@H](C)O)cc2O[C@H]1CN(C)C(=O)C1CC1 | -16[16.7 µM] | -6 | 13 | x | 8
O=C(CN1CCN(c2cccc(Cl)c2)CC1)Nc1ccc([N+](=O)[O-])cc1C(=O)Nc1ccccc1F | 93* | -3 | 7 | 9 | 1
COc1ccc(-c2cc(C3CCN(c4cc(Cl)nc(N)n4)CC3)[nH]n2)cc1 | 94* | x | x | -10 | x
COc1ccc(S(=O)(=O)N2CCCCC2)cc1NC(=O)CCCOc1ccc(C)cc1 | 71* | -4 | -2 | -2 | -2
CC(=O)N(C)C[C@@H]1Oc2ccc(N(C)C)cc2CC(=O)N(C)C[C@H]1C | x | -5 | 7 | x | x
CCOC(=O)C1CCCN(C(=O)C2COc3ccccc3O2)C1 (stereo not given) | x | -2 | 42* | 3 | 0
COc1ccc(Cc2nc(-c3ccc(-n4cccc4)cc3)no2)cc1 | 23 | -3 | 5 | x | 1
Cc1nc(N2CCOCC2)nc(N2CCCC2)c1[N+](=O)[O-] | x | 12 | 53* | 4 | x
C[C@@H]1CN([C@@H](C)CO)S(=O)(=O)c2ccc(C3=CCCC3)cc2O[C@@H]1CN(C)C(=O)C1CCOCC1 | 70*[16.7 µM] | -1 | 5 | x | 0
O=C(c1c(O)cc(O)cc1O)C1c2c(cc(O)c3c2O[C@H](c2ccc(O)cc2)[C@@H](O)C3)OC1c1ccc(O)cc1 (stereo not given in full) | 19 | 6 | -18 | 53* | -1
CCOC(=O)N1CCN(S(=O)(=O)c2ccc(C(=O)Nc3sc4c(c3C(N)=O)CC(C)(C)NC4(C)C)cc2)CC1 | -8 | -14 | -11 | -9 | -9
O=C(C[C@@H]1C=C[C@H](NC(=O)Nc2ccc(F)cc2)[C@@H](CO)O1)NCc1ccccn1 | 4[16.7 µM] | -9 | 1 | x | -2
Cn1c(=NC(=O)c2ccc(S(=O)(=O)N3CCCc4ccccc43)cc2)sc2cc(S(C)(=O)=O)ccc21 | 7 | 6 | -9 | -4 | x
Cc1nc2ccccn2c1-c1csc(Nc2cccc(O)c2)n1 | -257 | 18 | 7 | 16 | 4
O=S(=O)(c1ccc(Cl)cc1)N1[C@@H]2CNC[C@H]1C2c1ccc(-c2cccnc2)cc1 (stereo not given in full) | x | 3 | 7 | x | 6
c1ccc(-c2ccc3c(n2)CCCN3Cc2ccccn2)cc1 | 61* | 6 | 1 | x | 0
CC(C)OC(=O)c1nn2c(C(F)(F)F)cc(-c3ccco3)nc2c1Cl | x | x | x | -1 | x
SMILES | HIV Env fusion | FN deposit inh | GSIS activator | PDI inh | ERp5 block
O=C(CCn1c(=O)[nH]c2ccccc2c1=O)N1CCN(c2cccc(C(F)(F)F)c2)CC1 | 19 | 6 | -27 | -3 | x
COc1ccc(CCN(C)C(=O)CCNS(=O)(=O)c2ccccc2C(F)(F)F)cc1OC | x | 4 | 41* | -3 | -6
CO[C@@H]1CN(C)C(=O)c2ccc(NS(C)(=O)=O)cc2OC[C@@H](C)N(Cc2cncnc2)C[C@H]1C | 3[16.7 µM] | -1 | -9 | x | 5
C[C@H](CO)N1C[C@H](C)[C@H](CN(C)Cc2ccc(C(F)(F)F)cc2)OCCCC[C@H](C)Oc2ccc(NC(=O)Nc3ccc4c(c3)OCO4)cc2C1=O | 69*[16.7 µM] | x | 16 | x | 1
O=C(CN1CCOCC1)NCC[C@@H]1CC[C@@H](NC(=O)Nc2ccc(C(F)(F)F)cc2)[C@@H](CO)O1 | -44[16.7 µM] | -7 | 19 | x | -2
c1ccc(Cc2cnc(N3CCN(Cc4csc5ccccc45)CC3)nc2)cc1 | 77* | 13 | -3 | x | -1
C[C@@H]1CN([C@@H](C)CO)C(=O)Cc2cc(NC(=O)CCCN(C)C)ccc2O[C@@H]1CN(C)S(=O)(=O)c1ccccc1 | x | 0 | 12 | x | x
O=C(C1=C(c2ccccc2)C(=O)c2ccccc2C1=O)c1ccccc1 | 155* | 28 | -8 | 11 | 3
O=C(Cc1ccccc1)N1C[C@@H]2[C@H](c3ccccc31)[C@@H](CO)N2C(=O)Cc1ccccc1 | x | x | -4 | x | -1
O=C(C[C@@H]1C[C@@H]2c3cc(NC(=O)C4CCC4)ccc3O[C@@H]2[C@@H](CO)O1)NCc1ccc2c(c1)OCO2 | 79*[16.7 µM] | 12 | 3 | x | -8
COc1ccc(C=C2C(=O)OC(C)(C)OC2=O)cc1OC | 46 | 4 | 9 | -3 | -13
CC(C)C[C@@H](CN1CCC[C@@H]1CN1C(=O)C(=O)NC[C@@H]1Cc1ccccc1)N1C[C@H](Cc2ccc(O)cc2)N(CCc2ccccc2)C(=O)C1=O | 8 | 3 | -15 | 48* | 4
CSc1nc(SCC(=O)O)c2sc3nc(-c4ccccc4)c4c(c3c2n1)CCC4 | -31 | 4 | -20 | 53* | 3
COc1ccc(-c2nnn(CC(=O)c3c[nH]c4ccccc34)n2)cc1OC | x | x | 13 | 6 | x
O=S(=O)(NCC1CCCO1)c1ccc(Cl)nc1 (stereo not given) | 8 | 2 | 44* | 6 | 2
O=C(Nc1cccnc1)c1cnn2c(C(F)F)cc(C3CC3)nc12 | x | x | 60* | -6 | x
CC1CCN(C(c2ccc(N(C)C)cc2)c2nnnn2Cc2ccc(F)cc2)CC1 (stereo not given) | x | x | -11 | -14 | x
O=C(C[C@@H]1C[C@@H]2c3cc(NC(=O)c4cccnc4)ccc3O[C@@H]2[C@H](CO)O1)NC1CCCC1 | x | 0 | 4 | x | -10
c1cc(-c2nnc3sc(C4CCCCC4)nn23)ccn1 | 63* | 0 | x | 4 | x
C[C@H](CO)N1C[C@H](C)[C@@H](CN(C)CC2CC2)Oc2ccc(NS(C)(=O)=O)cc2CC1=O | 58*[16.7 µM] | x | -6 | x | 7
C[C@@H]1CCCCO[C@@H](CN(C)Cc2ccc(C(F)(F)F)cc2)[C@@H](C)CN([C@H](C)CO)C(=O)c2cc(NC(=O)Nc3ccc(F)cc3)ccc2O1 | -19[16.7 µM] | -15 | -6 | x | 7
Cc1noc(C)c1NC(=O)N(C)C[C@@H]1OCCCC[C@H](C)Oc2ccc(NC(=O)CCC(F)(F)F)cc2C(=O)N([C@H](C)CO)C[C@H]1C | 10[16.7 µM] | x | 3 | x | -1
COc1ccc2c3c(n(C)c2c1)[C@H](CO)N(C(=O)c1cnccn1)CC31CCN(C(=O)c2cnccn2)CC1 | -17[16.7 µM] | x | 15 | x | -4
CCOc1ncccc1C(=O)NNC(=O)c1ccccc1-n1cccc1 | -5 | -4 | 54* | 8 | -4
C[C@]12CC[C@@H]3c4ccc(O[C@@H]5O[C@H](C(=O)O)[C@@H](O)[C@H](O)[C@H]5O)cc4CC[C@H]3[C@@H]1C[C@@H](O)[C@@H]2O | -3 | -14 | 1 | u | 4
